Assay [1] deals with T1, Thioredoxin reductase (Homo sapiens, UniProt Q16881+Q9NNW7+Q86VQ6). The assay is described as follows: Inhibition of thioredoxin reductase in the presence of thioredoxinand insulin. Format: protein assay. The procedure, abridged: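 Insulin reduction coupled to Trx/TrxR, final concentrations: 100 mM HEPES pH 7.2, 5 mM EDTA, 1 mM NADPH, 1.0 μM TrxR, 0.8 μM Trx, 2.5 mg/mL bovine insulin plus inhibitor. 30 min at 37 °C, stopped with 6 M guanidine HCl/50 mM Tris pH 8.0/10 mM DTNB, absorbance at 412 nm. IC50 for 50% inhibition of thionitrobenzoate formation.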

A further assay concerns MCF7. Kind of assay: Inhibition of growth of MCF-7 breast cancer cells in culture. Format: functional, cell-based. The following applies: Homo sapiens. The procedure, abridged: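 Human MCF-7 cells seeded at 3000/well in DMEM + 10% FBS, 16 h at 37 °C, 5.5% CO2, then compound 0.1–20 μM for 72 h. MTT added for 3 h, formazan dissolved in DMSO, dual OD read at 595/655 nm. Viability given as % of untreated control. IC50 is concentration halving growth versus control. Triplicate determinations.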

The target of assay [2] is T1, Thioredoxin reductase. Kind of assay: Inhibition of thioredoxin reductase. Format: protein assay. The procedure, abridged:
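TrxR-only activity in HE buffer (100 mM HEPES pH 7.2, 5 mM EDTA) with 1.0 μM TrxR, 10 mM DTNB, 1 mM NADPH and inhibitor (final). Compound and enzyme added first, reaction started with NADPH/DTNB at 37 °C. OD 412 nm read every 10 s for initial linear rates. IC50 is 50% inhibition of thionitrobenzoate formation.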

Consider `CN(C)c1ccc([Te]CC2O[C@@H]3O[C@@H]4C(CO)O[C@H](O[C@@H]5C(CO)O[C@H](O[C@@H]6C(CO)O[C@@H](O[C@@H]7C(CO)O[C@H](O[C@@H]8C(CO)O[C@H](O[C@@H]9C(CO)O[C@H](O[C@H]2C(O)C3O)C(O)C9O)C(O)C8O)C(O)C7O)C(O)C6O)C(O)C5O)C(O)C4O)cc1` (stereo partly specified), for which the values for the IC50 on Thioredoxin reductase [1], in the assay on MCF7 and on Thioredoxin reductase [2] were 3.4 µM, 10.4 µM and 0.26 µM, respectively.

Regarding `COc1ccc([Te]CC2O[C@@H]3O[C@@H]4C(CO)O[C@H](O[C@@H]5C(CO)O[C@H](O[C@@H]6C(CO)O[C@@H](O[C@@H]7C(CO)O[C@H](O[C@@H]8C(CO)O[C@H](O[C@@H]9C(CO)O[C@H](O[C@H]2C(O)C3O)C(O)C9O)C(O)C8O)C(O)C7O)C(O)C6O)C(O)C5O)C(O)C4O)cc1` (stereo partly specified), the IC50 on Thioredoxin reductase [1] worked out at 7.6 µM; in the assay on MCF7 it was 4.6 µM; on Thioredoxin reductase [2] it was 1.6 µM.

For the compound `OCC1O[C@@H]2O[C@@H]3C(C[Se]c4ccccc4)O[C@H](O[C@@H]4C(CO)O[C@H](O[C@@H]5C(CO)O[C@H](O[C@@H]6C(CO)O[C@@H](O[C@@H]7C(CO)O[C@H](O[C@@H]8C(CO)O[C@H](O[C@H]1C(O)C2O)C(O)C8O)C(O)C7O)C(O)C6O)C(O)C5O)C(O)C4O)C(O)C3O` (stereo partly specified), the results for the 50% inhibitory concentration (IC50) on Thioredoxin reductase [1], in the assay on MCF7 and against Thioredoxin reductase [2] were 18 µM, 10.2 µM and 17.8 µM, respectively.

As for `OCC1O[C@@H]2O[C@@H]3C(CO)O[C@H](O[C@@H]4C(CO)O[C@H](O[C@@H]5C(CO)O[C@@H](O[C@@H]6C(CO)O[C@H](O[C@@H]7C(C[Te]CC8O[C@@H]9O[C@@H]%10C(CO)O[C@@H](O[C@@H]%11C(CO)O[C@H](O[C@@H]%12C(CO)O[C@H](O[C@@H]%13C(CO)O[C@H](O[C@@H]%14C(CO)O[C@H](O[C@@H]%15C(CO)O[C@H](O[C@H]8C(O)C9O)C(O)C%15O)C(O)C%14O)C(O)C%13O)C(O)C%12O)C(O)C%11O)C(O)C%10O)O[C@H](O[C@@H]8C(CO)O[C@H](O[C@H]1C(O)C2O)C(O)C8O)C(O)C7O)C(O)C6O)C(O)C5O)C(O)C4O)C(O)C3O` (stereo partly specified), the IC50 was determined as 0.5 µM at Thioredoxin reductase [1], 1.4 µM in the assay with MCF7 and 2.4 µM at Thioredoxin reductase [2].

On to `CCCC[Te]CC1O[C@@H]2O[C@@H]3C(CO)O[C@H](O[C@@H]4C(CO)O[C@H](O[C@@H]5C(CO)O[C@@H](O[C@@H]6C(CO)O[C@H](O[C@@H]7C(CO)O[C@H](O[C@@H]8C(CO)O[C@H](O[C@H]1C(O)C2O)C(O)C8O)C(O)C7O)C(O)C6O)C(O)C5O)C(O)C4O)C(O)C3O` (stereo partly specified), for which the IC50 was determined as 1.2 µM at Thioredoxin reductase [1], 6 µM with MCF7 and 18 µM at Thioredoxin reductase [2].

As for `OCC1O[C@@H]2O[C@@H]3C(C[Te]c4ccc(O)cc4)O[C@H](O[C@@H]4C(CO)O[C@H](O[C@@H]5C(CO)O[C@H](O[C@@H]6C(CO)O[C@@H](O[C@@H]7C(CO)O[C@H](O[C@@H]8C(CO)O[C@H](O[C@H]1C(O)C2O)C(O)C8O)C(O)C7O)C(O)C6O)C(O)C5O)C(O)C4O)C(O)C3O` (stereo partly specified), the values for the half-inhibitory concentration (IC50) on Thioredoxin reductase [1], with MCF7 and at Thioredoxin reductase [2] were 4 µM, 1.6 µM and 18 µM, respectively.

As to `OCC1O[C@@H]2O[C@@H]3C(C[Te]c4ccccc4)O[C@H](O[C@@H]4C(CO)O[C@H](O[C@@H]5C(CO)O[C@H](O[C@@H]6C(CO)O[C@@H](O[C@@H]7C(CO)O[C@H](O[C@@H]8C(CO)O[C@H](O[C@H]1C(O)C2O)C(O)C8O)C(O)C7O)C(O)C6O)C(O)C5O)C(O)C4O)C(O)C3O` (stereo partly specified), the half-inhibitory concentration (IC50) at Thioredoxin reductase [1] was determined as 7.6 µM; with MCF7, 10.1 µM; at Thioredoxin reductase [2] it was 1.6 µM.

By IC50 is commonly meant the concentration at which inhibition is half-maximal.

(Values after ChEMBL document CHEMBL1149182, “Cyclodextrin-derived diorganyl tellurides as glutathione peroxidase mimics and inhibitors of thioredoxin reductase and cancer cell growth” (J Med Chem, 2004).)
